Test results taken from ChEMBL document CHEMBL1136621 (Bioorg Med Chem Lett, 2003).

Assays:
[1] = biological target: T1, Thymidine phosphorylase (Homo sapiens) (UniProt P19971); assay: Susceptibility to thymidine phosphorylase (ThdPase) at a substrate concentration of 1.0 mM
T1 sequence (whole entry): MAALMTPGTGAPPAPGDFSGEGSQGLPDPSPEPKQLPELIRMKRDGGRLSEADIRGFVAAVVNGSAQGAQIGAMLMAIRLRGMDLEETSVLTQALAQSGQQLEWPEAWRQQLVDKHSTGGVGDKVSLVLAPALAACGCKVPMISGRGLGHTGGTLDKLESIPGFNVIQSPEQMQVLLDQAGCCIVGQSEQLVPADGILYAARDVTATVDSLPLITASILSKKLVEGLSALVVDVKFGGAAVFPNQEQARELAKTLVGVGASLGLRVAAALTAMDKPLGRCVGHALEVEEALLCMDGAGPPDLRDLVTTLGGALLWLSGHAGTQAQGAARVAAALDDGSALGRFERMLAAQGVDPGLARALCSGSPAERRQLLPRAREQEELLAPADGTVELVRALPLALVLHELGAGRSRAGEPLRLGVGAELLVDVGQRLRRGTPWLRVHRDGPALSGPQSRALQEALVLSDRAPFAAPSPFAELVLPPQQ

[2] = biological target: T2, Dihydropyrimidine dehydrogenase [NADP(+)] (Homo sapiens, UniProt Q12882); assay: Inhibitory activity against dihydropyrimidine dehydrogenase (DPD)
T2 sequence (Q12882 whole entry): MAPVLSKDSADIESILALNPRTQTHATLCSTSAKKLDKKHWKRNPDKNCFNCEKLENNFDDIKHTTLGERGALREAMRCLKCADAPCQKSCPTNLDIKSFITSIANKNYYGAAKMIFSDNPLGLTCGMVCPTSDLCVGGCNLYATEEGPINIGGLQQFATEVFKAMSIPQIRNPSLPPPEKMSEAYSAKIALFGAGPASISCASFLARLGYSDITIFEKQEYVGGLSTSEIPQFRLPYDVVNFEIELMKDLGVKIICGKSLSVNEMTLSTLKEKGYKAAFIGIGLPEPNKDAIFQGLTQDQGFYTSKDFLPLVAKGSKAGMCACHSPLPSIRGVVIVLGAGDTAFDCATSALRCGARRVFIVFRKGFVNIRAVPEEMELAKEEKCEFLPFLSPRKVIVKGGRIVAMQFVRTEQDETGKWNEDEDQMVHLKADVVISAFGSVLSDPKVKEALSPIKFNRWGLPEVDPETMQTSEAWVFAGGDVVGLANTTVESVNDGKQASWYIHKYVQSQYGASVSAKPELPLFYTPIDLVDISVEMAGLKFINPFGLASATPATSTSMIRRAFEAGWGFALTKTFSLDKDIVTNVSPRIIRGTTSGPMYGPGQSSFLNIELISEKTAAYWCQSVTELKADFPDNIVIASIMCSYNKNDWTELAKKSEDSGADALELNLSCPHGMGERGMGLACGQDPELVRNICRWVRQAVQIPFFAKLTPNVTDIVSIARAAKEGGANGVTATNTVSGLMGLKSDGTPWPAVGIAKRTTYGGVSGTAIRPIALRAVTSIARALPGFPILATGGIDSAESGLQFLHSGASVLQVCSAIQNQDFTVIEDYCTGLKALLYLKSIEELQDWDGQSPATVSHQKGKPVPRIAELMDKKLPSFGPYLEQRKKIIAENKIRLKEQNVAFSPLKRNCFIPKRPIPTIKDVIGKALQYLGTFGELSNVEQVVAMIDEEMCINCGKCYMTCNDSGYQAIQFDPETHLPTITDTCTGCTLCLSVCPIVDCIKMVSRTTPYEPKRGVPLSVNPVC

Mus musculus [3] = assay: Tumour concentration of 5-FU in HT-3 (human cervical cancer) xenograft mice at 1.38 mg/kg oral dose co-administered with 135 mg/kg Capecitabine; type: functional
[4] = Ratio of tumor and plasma 5-FU concentration in HT-3 (human cervical cancer) xenograft mice on co-administration with Capecitabine; type: functional
[5] = biological target: Cytidine deaminase (Homo sapiens) (UniProt P32320); assay: Susceptibility to Cyd deaminase at a substrate concentration of 2.0 mM
Cocaine esterase [6] = biological target: T3, Cocaine esterase (Homo sapiens, UniProt O00748); assay: Susceptibility to carboxylesterase in human liver at a concentration 2.5 mM; type: tissue-based; settings: 2500 µM
T3 sequence (O00748 whole entry): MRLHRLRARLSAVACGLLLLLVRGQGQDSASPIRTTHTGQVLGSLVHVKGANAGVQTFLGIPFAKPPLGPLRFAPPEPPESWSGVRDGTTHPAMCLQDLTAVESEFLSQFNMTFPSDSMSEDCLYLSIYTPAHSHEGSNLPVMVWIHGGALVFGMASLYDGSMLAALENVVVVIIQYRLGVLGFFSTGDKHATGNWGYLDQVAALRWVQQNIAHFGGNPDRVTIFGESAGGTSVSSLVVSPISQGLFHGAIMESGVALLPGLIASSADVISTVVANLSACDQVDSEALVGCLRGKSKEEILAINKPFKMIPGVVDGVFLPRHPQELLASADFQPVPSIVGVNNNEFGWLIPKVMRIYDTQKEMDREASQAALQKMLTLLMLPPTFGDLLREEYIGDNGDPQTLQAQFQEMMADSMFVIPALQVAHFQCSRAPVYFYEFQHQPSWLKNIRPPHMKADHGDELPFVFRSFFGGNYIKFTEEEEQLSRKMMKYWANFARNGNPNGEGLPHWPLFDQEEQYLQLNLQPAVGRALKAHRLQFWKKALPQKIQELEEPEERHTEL
Outline: (§1)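 Crude enzyme extracts from human liver and intestine; substrate at 2.5 mM. Conversion rate expressed as nmol/mg protein/h. L/I is the ratio of the liver rate to the intestine rate.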

[7] = tested on: carboxylesterase (Homo sapiens); assay: Relative susceptibility to human carboxylesterase in liver and intestine (L/I ratio)
Cocaine esterase [8] = biological target: T3, Cocaine esterase; assay: Susceptibility to carboxylesterase in human intestine at a concentration 2.5 mM; type: tissue-based; settings: 2500 µM; outline: as §1
Mus musculus [9] = assay: Plasma concentration of 5-FU in HT-3 (human cervical cancer) xenograft mice at 135 mg/kg oral dose; type: functional, organism-based; design: dose 135 mg/kg
Mus musculus [10] = assay: Tumour concentration of 5-FU in HT-3 (human cervical cancer) xenograft mice at 135 mg/kg oral dose; type: functional
Lung carcinoma cell line = assay: Antitumor activity in human lung carcinoma; type: functional
[11] = Stability at pH 2.0-7.4 determined 2 hours after treatment; type: physicochemical; settings: buffer, read-out: Stability
Outline: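 Compound held in aqueous solution at pH 2.0–7.4 for 2 h at 37 °C. Stability reported as the percentage of compound remaining.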

[12] = Stability in serum determined 1 hour after treatment; type: ADME, cell-free; settings: read-out: Stability
Outline: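 Compound incubated in serum; stability reported as the percentage remaining after 1 h.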

Mus musculus [13] = assay: Tumour concentration of 5-FU in HT-3 (human cervical cancer) xenograft mice at 33.7 mg/kg oral dose co-administered with 135 mg/kg Capecitabine; type: functional
Homo sapiens [14] = species on record: Homo sapiens; assay: Susceptibility to human intestine enzyme at a concentration 2.5 mM; type: functional; outline: as §1
Homo sapiens [15] = species on record: Homo sapiens; assay: Susceptibility to human liver enzyme at a concentration 2.5 mM; type: functional; outline: as §1
Mus musculus [16] = assay: Plasma concentration of 5-FU in HT-3 (human cervical cancer) xenograft mice at 33.7 mg/kg oral dose co-administered with 135 mg/kg Capecitabine; type: functional, organism-based

Cytidine deaminase (Homo sapiens), sequence (P32320 whole entry): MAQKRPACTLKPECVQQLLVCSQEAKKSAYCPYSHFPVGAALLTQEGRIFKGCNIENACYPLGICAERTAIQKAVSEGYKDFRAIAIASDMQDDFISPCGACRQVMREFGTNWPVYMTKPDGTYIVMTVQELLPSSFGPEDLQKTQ

With `C[C@H]1O[C@@H](n2cc(Cc3cccc(OCc4ccccc4)c3)c(=O)[nH]c2=O)[C@H](O)C1O` (single isomer, unassigned) the Relative susceptibility [1] was under 0.01.
In the case of `C=Cc1cnc(O)nc1O`, the IC50 [2] is reported as 89 nM, the “Tumour_[5-FU]” value (Mus musculus [3]) is reported as 12 nmol/g and the Ratio_tumour/plasma [4] is reported as 3.8.
With `N#Cc1c[nH]c(=O)[nH]c1=O` the IC50 [2] was 200 nM.
In the case of `C#Cc1cn([C@@H]2O[C@H](C)[C@@H](O)[C@H]2O)c(=O)nc1N`, the Relative susceptibility [5] is reported as 0.034.
For `C#Cc1cn([C@@H]2O[C@H](C)C(O)[C@H]2O)c(=O)[nH]c1=O` (single isomer, unassigned), the Relative susceptibility [1] was 5.
In the case of `CCCCCOC(=O)Nc1nc(=O)n([C@@H]2O[C@H](C)[C@@H](O)[C@H]2O)cc1I`, the Susceptibility (Cocaine esterase [6]) is reported as 90 nmol/mg protein/h, the Susceptibilty Ratio (Liver/Intestine) [7] is reported as 5 and the Susceptibility (Cocaine esterase [8]) is reported as 18 nmol/mg protein/h.
In the case of `C=Cc1cn([C@@H]2O[C@H](C)C(O)[C@H]2O)c(=O)[nH]c1=O` (single isomer, unassigned), the Relative susceptibility [1] is reported as 0.2.
Compound `C=Cc1cn([C@@H]2O[C@H](C)[C@@H](O)[C@H]2O)c(=O)nc1NC(=O)OCCCCC` has a Susceptibility (Cocaine esterase [6]) of 110 nmol/mg protein/h, a Susceptibilty Ratio (Liver/Intestine) [7] of over 22 and a Susceptibility (Cocaine esterase [8]) of under 5 nmol/mg protein/h.
With `C=Cc1cn([C@@H]2O[C@H](C)[C@@H](O)[C@H]2O)c(=O)nc1N` the Relative susceptibility [5] was 0.14.
With `CCCCCOC(=O)Nc1nc(=O)n([C@@H]2O[C@H](C)[C@@H](O)[C@H]2O)cc1F` [CAPECITABINE] the Plasma [5-FU] (Mus musculus [9]) was 0.62 nmol/mL, the Susceptibility (Cocaine esterase [6]) was 79 nmol/mg protein/h and the Susceptibility (Cocaine esterase [8]) was 5.3 nmol/mg protein/h. The “Tumour_[5-FU]” value (Mus musculus [10]) was 3.5 nmol/g and the Activity (Lung carcinoma cell line) was 377 mg/kg.
For `C[C@H]1O[C@@H](n2cc(C#N)c(=O)[nH]c2=O)[C@H](O)C1O` (single isomer, unassigned), the Relative susceptibility [1] was under 0.01.
`C[C@H]1O[C@@H](n2cc(F)c(=O)[nH]c2=O)[C@H](O)C1O` (single isomer, unassigned) gave a Relative susceptibility [1] of 1.
Work on `C[C@H]1O[C@@H](n2cc(F)c(N)nc2=O)[C@H](O)[C@@H]1O` yielded a Relative susceptibility [5] of 1.
Work on `C[C@H]1O[C@@H](n2cc(I)c(N)nc2=O)[C@H](O)[C@@H]1O` yielded a Relative susceptibility [5] of 0.33.
Compound `C[C@H]1O[C@@H](n2cc(I)c(=O)[nH]c2=O)[C@H](O)C1O` (single isomer, unassigned) has a Relative susceptibility [1] of 2.3.
`O=c1[nH]cc(Cc2cccc(OCc3ccccc3)c2)c(=O)[nH]1` gave an IC50 [2] of 97 nM.
For `O=c1[nH]cc(I)c(=O)[nH]1`, the IC50 [2] was 220 nM.
`C#Cc1c[nH]c(=O)[nH]c1=O` gave an IC50 [2] of 14 nM.
`C[C@H]1O[C@@H](n2cc(/C=C/c3ccccc3)c(=O)[nH]c2=O)[C@H](O)C1O` (single isomer, unassigned) gave a Relative susceptibility [1] of under 0.01.
For `C=Cc1cn([C@@H]2O[C@H](C)[C@@H](OC(C)=O)[C@H]2OC(C)=O)c(=O)nc1N`, the remaining at 2 h [11] was 100%, the remaining at 1 h [12] was 61% and the “Tumour_[5-FU]” value (Mus musculus [13]) was 13 nmol/g. It also gave a Susceptibility (Homo sapiens [14]) of 28 nmol/mg protein/h, a Susceptibility (Homo sapiens [15]) of 130 nmol/mg protein/h and a Plasma [5-FU] (Mus musculus [16]) of 1 nmol/mL. For the same compound, the Ratio_tumour/plasma [4] was 13.
Work on `Oc1ncc(/C=C/c2ccccc2)c(O)n1` yielded an IC50 [2] of 43 nM.
